CSC inhib: blocks cancer stem cells | cancer stem cell-like cells viability, luminescence | inhibition, % at 7.5 µM | 1.1% of 300,000 active | AID 2717; in the data active = inhibition above about 75%; tested in HMLE shEcad cells
aSyn 5UTR inh: 5' untranslated region of α-synuclein, MLPCN primary screen; alpha-synuclein 5'UTR reporter, inhibitor activity; inhibition, % (tested at 7.5 µM); 0.82% of 300,000 active; in the data active = inhibition above about 60%;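 also: H4 neuroglioblastoma cells stably carrying SNCA 5'UTR luciferase fusion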
SKKanGAS inh: inhibitors of SKKanGAS S. pyogenes growth in kanamycin (SK-promoter or general growth effect). BacTiter-Glo, 6 h. inhibition, % at 7.5 µM. 1.3% of 300,000 active. AID 1662;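 active = mean replicate score, as percent of positive control median, at least 50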;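 also: strain carries kanamycin resistance gene driven by streptokinase promoter and grows in 40 µg/ml kanamycin; loss of luminescence reflects streptokinase promoter inhibition or plain growth inhibition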
T cruzi inh: T. cruzi replication inhibition | T. cruzi beta-gal in NIH3T3, luminescence, 90 h | inhibition, % (no concentration beside the values) | AID 1885 | 1.4% of 300,000 active;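 active = mean inhibition across valid replicates above about 55%, limit read from the data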;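 also: signal also drops with host cell toxicity which is not excluded here; higher percent means less beta-gal luminescence so fewer parasites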
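Assay system: NIH/3T3 fibroblasts plus reporter T. cruzi. Amount: NIH/3T3 cells, 5,000 per well. Buffer or medium: DMEM, 2% fetal bovine serum. Doses: compound pinned at 50 nL/well, DMSO. Schedule: ≥90 h infection period, 3 h prior cell attachment. Signal: luminescent β-galactosidase signal after 60 min lysis. Read-out: parasite load inhibition, %.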
Mdm2 MdmX PPI: inhibitors of human Mdm2/MdmX interaction; O15151+Q00987; inhibition, % at 8 µM; SaOS-2 split-luciferase Mdm2/MdmX complementation, luminescence; 3% of 330,000 active; AID 485346;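 active = inhibition of at least 50% at 8 µM in the primary screen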
Target sequence (O15151 whole entry, looked up): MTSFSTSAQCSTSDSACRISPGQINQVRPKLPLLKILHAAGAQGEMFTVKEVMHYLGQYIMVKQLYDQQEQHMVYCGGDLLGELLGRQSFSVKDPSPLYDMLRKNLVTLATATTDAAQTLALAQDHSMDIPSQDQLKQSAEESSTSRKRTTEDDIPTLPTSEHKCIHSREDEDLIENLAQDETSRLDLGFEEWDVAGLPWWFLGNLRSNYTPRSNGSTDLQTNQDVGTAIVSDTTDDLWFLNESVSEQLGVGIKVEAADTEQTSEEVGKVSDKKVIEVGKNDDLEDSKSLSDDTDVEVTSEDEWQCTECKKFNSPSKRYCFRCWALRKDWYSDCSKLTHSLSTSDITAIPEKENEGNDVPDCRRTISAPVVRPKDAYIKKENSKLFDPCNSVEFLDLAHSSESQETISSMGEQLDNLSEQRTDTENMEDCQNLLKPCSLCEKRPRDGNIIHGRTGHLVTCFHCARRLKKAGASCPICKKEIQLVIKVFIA
Target sequence (Q00987 whole entry, looked up): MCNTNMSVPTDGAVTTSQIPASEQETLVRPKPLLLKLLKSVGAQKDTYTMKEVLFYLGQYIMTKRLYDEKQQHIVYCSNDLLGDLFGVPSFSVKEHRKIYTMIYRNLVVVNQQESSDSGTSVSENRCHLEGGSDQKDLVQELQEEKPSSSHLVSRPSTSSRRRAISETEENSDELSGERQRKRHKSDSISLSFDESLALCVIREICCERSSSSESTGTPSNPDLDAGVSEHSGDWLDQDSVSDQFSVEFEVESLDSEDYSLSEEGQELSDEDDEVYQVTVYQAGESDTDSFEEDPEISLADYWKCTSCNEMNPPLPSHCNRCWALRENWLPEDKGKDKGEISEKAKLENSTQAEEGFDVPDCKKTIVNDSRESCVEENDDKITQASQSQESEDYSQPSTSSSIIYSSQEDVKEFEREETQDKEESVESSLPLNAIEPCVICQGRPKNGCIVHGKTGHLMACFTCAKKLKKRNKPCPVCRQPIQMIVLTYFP
Hits are given with their value. Only some compounds are listed: those with a hit (about 5.4% of all), similar ones and a draw of the others.

Clc1ccccc1Cn1c(/C=C/c2ccco2)nc2ccccc21 was read as CSC inhib 112.3, aSyn 5UTR inh inactive, SKKanGAS inh inactive and T cruzi inh inactive.
Screening COc1ccc(Cc2nnc(SCC(=O)Nc3nc(C)cs3)o2)cc1 returned CSC inhib inactive, aSyn 5UTR inh inactive, SKKanGAS inh inactive, T cruzi inh inactive and Mdm2 MdmX PPI inactive.
For CCN(CC)CCNC(=O)c1cc(Br)c(N)cc1OC the results were CSC inhib inactive and Mdm2 MdmX PPI inactive.
For O=C(c1cc(-c2ccc(Cl)cc2Cl)on1)N1CCOCC1 the results were CSC inhib inactive, aSyn 5UTR inh 80, SKKanGAS inh inactive, T cruzi inh inactive and Mdm2 MdmX PPI inactive.
CCN(c1ccc(OC)cc1)S(=O)(=O)c1ccc(-c2ccc(=O)[nH]n2)o1 was read as CSC inhib inactive, aSyn 5UTR inh inactive, SKKanGAS inh inactive, T cruzi inh inactive and Mdm2 MdmX PPI inactive.
Screening Cc1cc(C)c(C(=O)CC(=O)c2ccccc2Cl)c(O)c1 returned aSyn 5UTR inh inactive, SKKanGAS inh 83, T cruzi inh inactive and Mdm2 MdmX PPI inactive.
CCOC(=O)/C(=C/C=C1\Sc2cc(C)c(C)cc2N1CC)C(C)=O was read as aSyn 5UTR inh inactive, SKKanGAS inh inactive and T cruzi inh inactive.
Screening CCCOc1ccc(/C=C/c2c([N+](=O)[O-])c(=O)n(C)c(=O)n2C)cc1 returned CSC inhib inactive, aSyn 5UTR inh inactive, SKKanGAS inh 50, T cruzi inh inactive and Mdm2 MdmX PPI inactive.
For Cc1ccc(NC(=O)Cc2ccc3c(c2)OCCO3)cc1S(=O)(=O)N1CCCCC1 the results were CSC inhib inactive, aSyn 5UTR inh inactive, SKKanGAS inh inactive, T cruzi inh inactive and Mdm2 MdmX PPI inactive.
For CCOc1ccc(C(=O)NCC(=O)OCC(=O)Nc2ccc(C)c(S(=O)(=O)N(C)C)c2)cc1 the results were CSC inhib inactive, aSyn 5UTR inh inactive, SKKanGAS inh inactive, T cruzi inh inactive and Mdm2 MdmX PPI inactive.
`S=c1nc(C2CC2)n(-c2ccccc2)[nH]1` gave CSC inhib inactive, aSyn 5UTR inh inactive, SKKanGAS inh inactive, T cruzi inh inactive and Mdm2 MdmX PPI inactive.
`O=C(CCN1CCN(c2ccccc2)CC1)N/N=C/c1ccc([N+](=O)[O-])o1` gave CSC inhib inactive, aSyn 5UTR inh inactive, SKKanGAS inh inactive, T cruzi inh 95.5 and Mdm2 MdmX PPI inactive.
COc1ccc(C2CC(=O)c3cnc(N4CCN(Cc5ccccc5)CC4)nc3C2)cc1 (centres undefined) was read as CSC inhib inactive, aSyn 5UTR inh inactive, SKKanGAS inh 56.0, T cruzi inh inactive and Mdm2 MdmX PPI inactive.
CCC(c1nnnn1CCc1ccccc1)N(Cc1ccco1)Cc1cc2c(C)ccc(C)c2[nH]c1=O (centres undefined) was read as CSC inhib inactive, aSyn 5UTR inh inconclusive, SKKanGAS inh inactive, T cruzi inh 55.4 and Mdm2 MdmX PPI inactive.
O=C(NCc1ccccc1)C1CCN(S(=O)(=O)c2cc([N+](=O)[O-])ccc2Cl)CC1 was read as CSC inhib inactive, aSyn 5UTR inh inactive, SKKanGAS inh inactive, T cruzi inh inactive and Mdm2 MdmX PPI inactive.
Screening CCN(CC)CC(C)CNC(=O)C1(O)c2ccccc2NC(=O)N1c1ccc(Cl)c(Cl)c1 (centres undefined) returned CSC inhib inactive, aSyn 5UTR inh inactive, SKKanGAS inh inactive, T cruzi inh inactive and Mdm2 MdmX PPI inactive.
For C=CCc1ccc(OCCOCCOc2cccc3cccnc23)c(OC)c1 the results were CSC inhib inactive, aSyn 5UTR inh inactive, SKKanGAS inh inactive, T cruzi inh inactive and Mdm2 MdmX PPI inactive.
`O=C(O)/C=C\C(=O)Nc1ccc(N2CCN(c3ccc(Cl)c(Cl)c3)CC2)cc1` gave CSC inhib 85, aSyn 5UTR inh inactive, SKKanGAS inh inactive, T cruzi inh inactive and Mdm2 MdmX PPI inactive.
`C/C(=N\Nc1ccc(Cl)c(C(=O)O)c1)c1ccc(Br)s1` gave CSC inhib inactive, aSyn 5UTR inh inactive, SKKanGAS inh 58, T cruzi inh inactive and Mdm2 MdmX PPI inactive.
For CCCC(/C=C/c1ccc(OC(C)=O)cc1)=C1/c2ccccc2C(=O)N1c1ccccc1 the results were CSC inhib 112 and Mdm2 MdmX PPI inactive.
Screening O=c1[nH]c(C2CCCN(S(=O)(=O)c3ccccc3)C2)nc2c1nnn2Cc1ccccc1Br (centres undefined) returned CSC inhib inactive, aSyn 5UTR inh inactive, SKKanGAS inh inactive, T cruzi inh inactive and Mdm2 MdmX PPI inactive.
Screening COc1ccc(CN=Cc2[nH]c3ccc(Br)c(Cl)c3c2O)cc1 returned CSC inhib inactive, aSyn 5UTR inh inactive, SKKanGAS inh inactive, T cruzi inh 55 and Mdm2 MdmX PPI inactive.
For O=C(c1ccc(Cl)cc1)N1CCN(c2ccnc3cc(Cl)ccc23)CC1 the results were aSyn 5UTR inh inactive, SKKanGAS inh inactive and T cruzi inh 69.
Screening C/C(=N\NC(=O)c1cc2ccccc2cc1O)c1ccc2c(c1)OCO2 returned CSC inhib inactive, aSyn 5UTR inh inactive, SKKanGAS inh 80.9, T cruzi inh inactive and Mdm2 MdmX PPI inactive.
`COc1ccc(-n2cc(-c3ccccc3)c3c(NCCCN4CCOCC4)ncnc32)cc1` gave CSC inhib inactive, aSyn 5UTR inh inactive, SKKanGAS inh inactive, T cruzi inh inactive and Mdm2 MdmX PPI inactive.
For C=C(C)CSc1nc2c(c(=O)[nH]c(=O)n2C)n1Cc1ccccc1 the results were CSC inhib inactive, aSyn 5UTR inh inactive, SKKanGAS inh inactive, T cruzi inh inactive and Mdm2 MdmX PPI inactive.
For CCCCc1ccc(CC(=O)Nc2cc(S(=O)(=O)N3CCOCC3)ccc2O)cc1 the results were Mdm2 MdmX PPI inactive.
For O=C(C1=C[C@H](C2CCCCC2)C[C@H](OCCCCO)O1)N1CCN(Cc2ccc3c(c2)OCO3)CC1 the results were CSC inhib inactive, aSyn 5UTR inh inactive, SKKanGAS inh inactive, T cruzi inh 56 and Mdm2 MdmX PPI inactive.
`Cc1cc(-c2ccc(C)c(S(=O)(=O)NCC3CCN(Cc4ccccc4F)CC3)c2)on1` gave aSyn 5UTR inh inactive, SKKanGAS inh inactive, T cruzi inh inactive and Mdm2 MdmX PPI inactive.
`O=C(Nc1nc(-c2ccccc2)cs1)c1cccs1` gave CSC inhib inactive, aSyn 5UTR inh inactive, SKKanGAS inh inactive, T cruzi inh inactive and Mdm2 MdmX PPI inactive.
